# High-throughput results deposited in PubChem by several laboratories.
# NR2E3 ag-1 – agonists of human nuclear receptor NR2E3; Q9Y5X4; GST-NR2E3/biotin-RetCOR TR-FRET, 1536-well; inhibition of corepressor binding, % at 4.78 µM; 0.12% of 320,000 active; AID 2300;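 active means percent inhibition above the cutoff of mean plus 3 SD of all tested compounds, set per screening campaign, cut at about 20% in these data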;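 further: 0% = DMSO wells and 100% = biotin wells as full block of FRET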
#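 System: GST-tagged NR2E3 plus biotinylated RetCOR corepressor; Buffer or medium: pH 7.5 Tris-based buffer; Probe or stimulus: RetCOR corepressor, biotinylated, 7 nM; Doses: compound at 4.8 µM, single dose; Schedule: 5 h incubation at 4 °C; Technique: time-resolved FRET; Evaluation: percent inhibition of TR-FRET ratio; Replication: one well per compound, singlicate testing.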
# NR2E3 ag-2 – human photoreceptor-specific nuclear receptor agonism; Q9Y5X4; CHO-S Gal4-NCOR/VP16-NR2E3 two-hybrid, luciferase; inhibition of corepressor binding, % at 3.98 µM; 0.35% of 360,000 active; AID 602229;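 active means inhibition above the mean of all tested compounds plus 3 SD, cut at about 70% in these data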;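 further: 0% = DMSO with NR2E3 transfected cells and 100% = cells lacking NR2E3 construct; higher means lower luciferase signal from less NR2E3 corepressor binding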
# Rev-erbA mod – modulates human Rev-erb alpha binding to DNA. activity, % at 10 µM. 0.79% of 370,000 active. Rev-erbα–FITC-DNA binding, fluorescence polarization, 90 min. P20393;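 active means activity above about 14%, limit read from the data; passing the limit was not always enough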;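 further: 0% = DMSO wells with 35 nM protein and 100% = DMSO wells with 750 nM protein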
# PG9 binder – binds the HIV-1 gp120 antibody PG9; AID 624416; inhibition, % at 6.7 µM; 0.43% of 360,000 active; TR-FRET gp120-PG9 antibody binding; in the data active means inhibition above about 8.5%
# PKA-R1A activ – activators of PKA-R1A complex. P00514+P68181. PKA-R1A dissociation, Cy5-IP20 fluorescence polarization; scaled: DMSO 0%, 113 µM cGMP 100%. activation, % at 11.4 µM. 0.083% of 340,000 active;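 active means percent activation above the mean of all tested compounds plus 3 SD, cut at about 19% in these data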;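 further: higher means more PKAc released from R1A so a rise in polarization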
# PKA-R2B act – activators of human PKA-R2B complex | 0.079% of 340,000 active | PKA-R2B holoenzyme dissociation, Cy5-IP20 fluorescence polarization; R2B truncated from residue 108, S112A mutant; 0% DMSO only, 100% 113 µM cGMP | activation, % at 11.4 µM | P22694+P31323;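 active means activation above a cutoff set at the mean over all compounds plus 3 SD, cut at about 18% in these data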;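 further: higher means more holoenzyme dissociation and a rise in polarization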
# Target sequence (P31323 whole entry, looked up, other chains not shown, the tested form may be a part): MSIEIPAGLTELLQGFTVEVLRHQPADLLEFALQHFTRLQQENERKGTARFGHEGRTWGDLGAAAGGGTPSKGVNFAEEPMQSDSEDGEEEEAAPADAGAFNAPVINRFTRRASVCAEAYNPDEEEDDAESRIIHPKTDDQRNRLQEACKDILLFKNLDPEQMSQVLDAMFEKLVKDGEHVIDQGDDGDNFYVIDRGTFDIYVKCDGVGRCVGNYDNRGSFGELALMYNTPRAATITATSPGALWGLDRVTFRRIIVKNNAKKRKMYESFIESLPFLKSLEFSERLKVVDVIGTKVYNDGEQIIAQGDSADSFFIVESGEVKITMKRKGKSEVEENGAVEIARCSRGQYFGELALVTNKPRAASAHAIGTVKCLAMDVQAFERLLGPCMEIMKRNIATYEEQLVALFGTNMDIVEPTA
# NR1D1 mod conf – Rev-erb alpha (human) modulation, hit confirmation | Rev-erb alpha FITC-DNA binding, fluorescence polarization, 90 min | shares compounds with Rev-erbA mod | activation, % at 25 µM | 61% of 3,000 active;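 active means activation at or above a set limit, or at least 3 SD above the negative control mean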;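 further: 0% = 35 nM protein with DMSO and 100% = 750 nM protein high control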
# RORg counter – RORgamma DNA-binding activity, dose-response counter-screen; shares compounds with Rev-erbA mod; purified RORgamma protein-FITC-DNA binding, fluorescence polarization; IC50, µM; 8% of 910 active; AID 1259320;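 active means Compounds whose fitted half-maximal concentration for disrupting protein-DNA binding is below 10 micromolar; the record names Rev-erb in its text, so the target is in doubt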
# An asterisk follows results filed as active; i = inactive; / = no result given. Hits are enriched below; roughly 1.6% of the tested compounds scored in any of these assays.
SMILES,NR2E3 ag-1,NR2E3 ag-2,Rev-erbA mod,PG9 binder,PKA-R1A activ,PKA-R2B act,NR1D1 mod conf,others
CC(=O)c1cnc2c(-c3cccc(Br)c3)cnn2c1C,1,-61,30*,6,-6,5,34*,RORg counter=>40
C[C@@H](NC(=O)C[C@H]1CC[C@H]2[C@@H](COc3ccc(NC(=O)Nc4ccccc4)cc3C(=O)N2C)O1)c1ccccc1,/,/,26*,/,/,/,20*,
COC(=O)[C@]12C[C@H](CC(=O)NCC34CC5CC(CC(C5)C3)C4)C(=O)N(Cc3ccco3)C1=C[C@H](C1CCCC1)O[C@@H]2C,/,/,2,/,/,/,/,
CCOC(=O)Nc1nc(-c2ccccc2)c(C(=O)c2ccccc2)s1,4,7,2,2,-2,9,/,
CCOC(=O)/C=C1/SCC(=O)N1Cc1ccc(Br)cc1,/,-35,14,1,5,-12,/,
CCCOc1ccc(F)cc1-c1cc(C(=O)Nc2ccccc2)[nH]n1,/,-34,21*,1,/,/,-7,
C=C1C[C@@]23CCC4[C@@](C)(CCC[C@@]4(C)C(=O)O)C2CC[C@]1(O)C3 (some centres not stated),0,1,13*,0,2,2,4,
Clc1ccc(-c2cn(-c3nc4ccccc4s3)nn2)cc1,/,-77,19*,1,/,/,7,
COc1cc(NC(=O)c2[nH]c(C)c(C(C)=O)c2C)c(OC)cc1Cl,/,/,-5,/,/,/,/,
N#CC1=C(N)SC(N)=C(C#N)C1CCc1ccccc1,8,-17,-3,1,-7,-8,/,
Nc1c(C(=O)Nc2ccccc2F)sc2nc(Cc3ccccc3)cc(C(F)(F)F)c12,-3,1,108*,1,-3,8,81*,
CCn1cc(C(=O)NCCc2ccc(Cl)cc2)c(=O)c2cc(S(=O)(=O)N(C)C)ccc21,/,4,44*,0,-6,3,27*,
CN(C)c1ccc(/C=C(/C#N)C(=O)NCc2ccccc2)o1,-5,-64,33*,-28,3,2,11,
Cn1c(/C(C#N)=C(\O)c2ccc(Cl)s2)nc2ccccc21,0,-57,50*,7,4,3,12,
CC(=O)Nc1ccc(O)c(-c2nc3ccccc3s2)c1,4,-54,231*,2,-4,5,385*,RORg counter=>40
Cc1ccccc1/C=C1\SC(=S)N(/N=C/c2cc([N+](=O)[O-])ccc2O)C1=O,-4,1,22*,-2,-14,-14,4,
COc1ccc(C(=O)Nc2sc3c(c2C(=O)NCc2ccco2)CCCC3)cc1OC,3,-28,26*,1,-2,0,13,
COC(=O)c1ccccc1NC(=O)NCC1CCN(Cc2ccc(OC)cc2)CC1,/,/,5,/,/,/,/,
CC(CCN1CCC(C(O)(c2ccccc2)c2ccccc2)CC1)Oc1cccc(C(F)(F)F)c1 (configuration not stated),/,/,-6,/,/,/,/,
COC(=O)[C@]12C[C@H](CC(=O)N3CCN(C(=O)C4CC4)CC3)C(=O)N(CCc3ccc(OC)c(OC)c3)C1=C[C@H](C(C)(C)C)O[C@@H]2C,/,/,6,/,/,/,/,
COC(=O)[C@H]1C[C@@]2(N3CCCCC3)c3ccccc3N(C(=O)OC(C)(C)C)[C@H]2N1C(=O)OC(C)(C)C,/,/,-12,/,/,/,/,
Cc1ccc2c(c1)C1CS(=O)(=O)N(C3CCCC3)C(=O)N1C2 (configuration not stated),/,/,1,/,/,/,/,
Cc1ccc(C)c(NC(=O)CN(C)C(=O)c2ccc(-c3ccc(Cl)cc3)o2)c1,5,-1,26*,1,-2,5,18*,
C[C@H]1CN(S(=O)(=O)C(C)(C)C)[C@@H](CCO)/C1=C\c1ccccc1,/,/,-3,-1,/,/,/,
COc1ccc(-c2noc(COc3ccc4ccccc4c3Br)n2)cc1OC,1,-7,29*,0,-5,-7,17*,
SMILES,NR2E3 ag-1,NR2E3 ag-2,Rev-erbA mod,PG9 binder,PKA-R1A activ,PKA-R2B act,NR1D1 mod conf,others
CCC(C)C(=O)Nc1ccc(S(=O)(=O)N2CCCC2)cc1 (configuration not stated),1,-5,2,2,-5,3,/,
O=C1c2c(Br)c(Br)c(Br)c(Br)c2C(=O)N1c1ccccn1,3,-39,276*,0,-14,-7,391*,RORg counter=>40
COc1ccc(CC(=O)OCc2cc3ccccc3[nH]c2=O)cc1,0,-12,-2,0,-3,-3,/,
CCN(CC)c1ccc(/C=C(\C#N)C(N)=S)cc1,-1,-32,76*,-9,3,7,64*,RORg counter=>40
COCCCNc1nc2c(-c3ccc(C)cc3)nnn2c2ccccc12,4,-90,65*,7,-4,11,35*,RORg counter=i
CCCNC(=O)c1nn2c(C(F)(F)F)cc(-c3ccccc3)nc2c1Br,4,-12,28*,-6,-19,-7,21*,
CCOC(=O)c1cnc(SCC(=O)N2CCc3ccccc32)nc1N,2,-11,49*,0,-2,-6,7,
COC(=O)[C@H]1C[C@@]2(C#N)c3ccccc3N(C(=O)OC(C)(C)C)[C@H]2N1C(=O)OC(C)(C)C,/,/,5,/,/,/,/,
O=C(CSc1ncnc2c1sc1ccccc12)Nc1ccc(Br)cc1,-2,-9,293*,-1,-8,3,195*,RORg counter=>40
Cc1nc(N2CCN(c3ccccn3)CC2)c2c(C)c(C(=O)N3CCN(c4cccc(Cl)c4)CC3)sc2n1,-2,-29,73*,3,-2,-5,50*,RORg counter=>40
COc1ccc(-c2noc(C3CCCN(C(=O)N[C@@H]4C[C@H]4c4ccccc4)C3)n2)cc1 (some centres not stated),/,/,-1,/,/,/,/,
COc1ccc(OC)c(Nc2ncnc3ccc(Br)cc23)c1,-1,3,59*,0,6,-7,29*,
CCCCCC[C@@H](CC)CN(C(=O)Oc1ccccc1)c1ccccc1,/,/,-3,/,/,/,/,
CC(=O)CC[C@@H]1CC[C@]2(CCCN(S(=O)(=O)c3ccccc3)C2)O1,/,/,3,/,/,/,/,
CCN(CC)S(=O)(=O)c1ccc(F)cc1,6,3,37*,2,2,-1,6,
O=S(=O)(CC1NCc2cc(F)ccc21)NCc1ccc(F)cc1 (configuration not stated),/,/,0,/,/,/,/,
Nc1c(C(=O)O)sc2nc(-c3ccccc3)c3c(c12)CCCC3,7,-22,3,0,1,1,/,
Cn1cc(/C=C/c2cc[n+](C)cc2)c2cc(Cl)ccc21,-8,6,165*,-8,9,5,140*,RORg counter=>40
